Data taken from PubChem BioAssay AID1216 (Sanford-Burnham Center for Chemical Genomics, 2008).
Out of some 190,000 compounds screened, about 660 (0.35%) were called active. The list comes from a sample in which actives are over-represented; it also holds similar structures and randomly drawn compounds. Values without a mark were called inactive.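 How the source made its calls: active means activation factor of 2 or more at 20 µM; inactive means the rest.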

What follows are compounds tested against Mannose-6-phosphate isomerase (Homo sapiens) (UniProt P34949) (assay: human PMI activators, high substrate, primary screen, biochemical, fluorescence intensity, near-saturating mannose 6-phosphate (AID 1216)). Conditions: coupled PMI enzyme assay, resazurin fluorescence, 20 min; at 20 µM; hits give high values; 1 = untreated enzyme, 0 = substrate-free blank.
Summary of the method: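 Material: human phosphomannose isomerase with PGI, G6PDH, diaphorase coupling enzymes / Reagent: Man-6-P substrate 1.0 mM / Dosing: single compound dose of 20 µM, 1% DMSO final / Incubation: enzyme reaction with compound 20 min at room temperature / Signal: resorufin fluorescence (Ex 544/Em 590 nm) from resazurin via diaphorase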

Sequence of Mannose-6-phosphate isomerase (Homo sapiens) (P34949 whole entry, looked up): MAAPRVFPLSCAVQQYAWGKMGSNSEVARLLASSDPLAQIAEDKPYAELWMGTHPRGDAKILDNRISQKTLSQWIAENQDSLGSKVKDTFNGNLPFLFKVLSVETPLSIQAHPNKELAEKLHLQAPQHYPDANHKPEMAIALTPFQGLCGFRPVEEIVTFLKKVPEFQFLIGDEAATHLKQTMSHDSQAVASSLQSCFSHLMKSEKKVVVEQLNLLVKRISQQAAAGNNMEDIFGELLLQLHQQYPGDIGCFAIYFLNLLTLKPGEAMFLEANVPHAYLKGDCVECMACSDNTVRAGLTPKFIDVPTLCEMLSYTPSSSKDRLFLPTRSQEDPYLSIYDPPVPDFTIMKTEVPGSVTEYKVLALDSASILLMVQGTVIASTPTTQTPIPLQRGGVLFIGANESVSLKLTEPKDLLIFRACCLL

Row | Compound | activation factor
1 | COc1ccc(Br)cc1/C=N/n1c(C)nnc1C | 1
2 | O=C(Nc1cnccn1)c1cccnc1 | 1
3 | S=C(c1ccc(-c2ccccc2)o1)N1CCCCC1 | 0.9
4 | CCOC(=O)N1CCC(=NNC(N)=O)CC1 | 1
5 | O=C(CCCn1c(=O)c2sccc2n(CC(=O)NCC2CCCO2)c1=O)NCc1ccco1 (configuration not stated) | 0.9
6 | O=C1CC(c2ccccc2)C(=O)N1c1cccc(O)c1 (configuration not stated) | 0.9
7 | Cc1ccc(N2C(=O)C3CC3C2=O)cc1 (configuration not stated) | 1
8 | CCOC(=O)Cn1c(N)c(C(=O)OC)sc1=S | 1.1
9 | C/C(N)=C(/C#N)C(=O)COC(=O)C1CCN(C(=O)c2ccc(Cl)cc2)CC1 | 1
10 | COc1ccc(NC(=S)SC)cc1OC | 0.7
11 | CCC1=NN(C(=O)Cc2ccc([N+](=O)[O-])cc2)C(O)(c2ccc(Br)cc2)C1 (configuration not stated) | 0.9
12 | Cn1cccc1/C=N/NC(=O)c1ccc(OC(F)(F)C(F)F)cc1 | 0.9
13 | CCOC(=O)C1=C(C)NC(SC)=NC1c1ccccc1 (configuration not stated) | 2.7 (active)
14 | O=C(NNC(=O)c1cccnc1)Nc1ccccc1 | 1.1
15 | Cc1ccc(N/N=C2\COC(C)(C)CC2=O)cc1 | 1.9
16 | Cc1ccc(CNC(=O)c2cccnc2Cl)cc1 | 1
17 | Cc1cc(C(=O)N/N=C/c2ccc(N3CCOCC3)cc2)c(C)o1 | 1.1
18 | O=C(CC1C(=O)NCCN1CC(c1ccccc1)c1ccccc1)NCCc1cn[nH]c1 (configuration not stated) | 0.8
19 | O=C(CCNC(=O)Cn1ccc2ccccc2c1=O)NCCC1=CCCCC1 | 1.1
20 | CCn1cc(-c2cc(C(=O)O)on2)c(C)n1 | 1.2
21 | C=CCNC(=O)c1ccccc1NC(=O)c1ccc(Cl)c(S(=O)(=O)Nc2cccc(C)c2C)c1 | 1
22 | O=C1CC(NNc2ccccc2)C(=O)N1c1cccc(Cl)c1 (configuration not stated) | 2 (active)
23 | Cc1ccc(N/C=C/C(=O)c2ccccc2)cc1C | 1.1
24 | COc1ccc(C2CC(c3cccs3)=NN2C(=O)CSc2nncs2)cc1OC (configuration not stated) | 1
25 | O=C(OCc1ccc([N+](=O)[O-])cc1)c1ccccn1 | 0.9
26 | O=C(NCc1ccccc1Cl)C1CCC(CNc2c(N3CCCCC3)c(=O)c2=O)CC1 (configuration not stated) | 1

Row | Compound | activation factor
27 | COc1ccc(NC(=O)COc2ccc(C(=O)OCC(=O)N(C)C3CCS(=O)(=O)C3)cc2OC)cc1 (configuration not stated) | 1.1
28 | Cc1ccc(Cl)cc1NC(=O)c1ccccn1 | 1
29 | Cc1cc(C)c(OCCN2CC(C)OC(C)C2)c(Br)c1 (configuration not stated) | 0.9
30 | O=S(=O)(Nc1cc(S(=O)(=O)N2CCOCC2)ccc1N1CCCC1)c1cccs1 | 1.1
31 | CSc1ncccc1C(=O)OCc1ccc(Br)cc1 | 1
32 | CC(NC(=O)C(=O)N/N=C/c1ccc(Cl)cc1)c1ccccc1 (configuration not stated) | 1.1
33 | COc1ccc(/C=N/N=C2/C(=O)Nc3ccccc32)cc1O | 1
34 | C/C(=N\NC(=S)NCc1ccccc1)C1CCCCC1 | 1.2
35 | CCO[C@@H]1OC(C(=O)NCc2nc3ccccc3[nH]2)=C[C@H](C2CCCCC2)[C@H]1CCCO | 0.9
36 | C=C1c2cc(CC)ccc2NC(=O)N1c1ccc(C)cc1 | 2.1 (active)
37 | CN(C)CC(C)(C)CNC(=O)c1cc(Br)cc(Br)c1O | 0.8
38 | OCC1(Cc2ccccc2C(F)(F)F)CCN(Cc2cccc3cnccc23)CC1 | 0.9
39 | Cc1cc(Cl)ccc1C(=O)C1CCCN(C(=O)CCN2CCCO2)C1 (configuration not stated) | 1.1
40 | Cc1scc(C(=O)NNC(=S)NCc2ccccc2)c1C | 1.1
41 | C=CCN(C(=O)c1cc(C)cc(C)c1)C1(C(=O)Nc2ccccc2)CCN(C(C)C)CC1 | 1
42 | O=S1(=O)CC/C(=N\Nc2ccc(F)cc2)c2ccsc21 | 2.6 (active)
43 | CCn1c(SCC(=O)N(C)C2CCS(=O)(=O)C2)nnc1-c1cccs1 (configuration not stated) | 1.1
44 | CCN(CC)CC1(O)CCN(C(=O)c2ccc(Cl)c(Cl)c2)CC1 | 0.9
45 | Cc1cc(C)c2nc(SCC(=O)N(C)C3CCS(=O)(=O)C3)cc(C)c2c1 (configuration not stated) | 2 (active)
46 | CCN(CC)CCN1C(=O)C(=O)/C(=C(/O)c2ccccc2)C1c1ccccc1F (configuration not stated) | 1
47 | OCC(O)CN(c1ccccc1)c1ccccc1 (configuration not stated) | 1
48 | COC(=O)Cc1nc2ccccc2[nH]1 | 1
49 | Cc1cc(C(=O)COC(=O)C2CC2)c(C)n1-c1ccc(F)cc1 | 0.9
50 | O=C(/C=C\NCC(=O)c1ccccc1)c1ccccc1 | 2.5 (active)
51 | COC(=O)C(NS(=O)(=O)c1ccc(F)cc1)c1ccccc1 (configuration not stated) | 0.9
52 | CC(=O)Nc1sc2c(c1C(c1cccc(F)c1)N1CCN(CCO)CC1)CCCC2 (configuration not stated) | 1.1

Row | Compound | activation factor
53 | O=C(c1cn(-c2ccccc2)nc1-c1cc2ccccc2oc1=O)N1CCOCC1 | 1
54 | C(=N/Nc1cc(N2CCOCC2)nc(N2CCOCC2)n1)/c1ccccc1 | 0.4
55 | COc1ccc(N/N=C2/CCCCC2=O)cc1 | 2 (active)
56 | COc1ccc(-c2c3c(=O)n(C)c(=O)n(C)c3cn2-c2cccc(OC)c2)cc1 | 1.2
57 | Cn1cc(C(=O)NCc2ccccc2F)cn1 | 1
58 | Cc1ccc(-c2nc(C)sc2CC(=O)OCC(=O)Nc2c(F)cccc2F)cc1 | 0.9
59 | O=C(COc1ccc(-c2ccccc2)cc1)NN=C1CCCC1 | 1
60 | COCCCNC(=S)NCCNc1nc2cc(C)c(C)cc2cc1C#N | 2.1 (active)
61 | Cc1ccc(OCc2n[nH]c(=S)n2-c2ccc(C)cc2)cc1 | 0.8
62 | Cc1nc(C)c(-c2csc(NCCc3ccccc3)n2)s1 | 1
63 | COCCn1c(C)cc(C(=O)COC(=O)/C=C/c2cccc(OC)c2)c1C | 1
64 | COC(=O)C(=Nc1ccccc1)/C(C(=O)C(=O)N(C)c1ccccc1)=C(\O)c1ccc(Cl)cc1 | 0.8
65 | Cc1nn(-c2ccc([N+](=O)[O-])cc2)c(N)c1-c1ccccc1 | 1
66 | C/C=C/C=C/C(=O)OCC(=O)Nc1ccc(Cl)cc1 | 1
67 | COC(=O)c1sc(=S)n(-c2ccccc2)c1N | 0.9
68 | CCOC(=O)c1[nH]ncc1CN1CCCC(C(=O)c2ccc(OC)cc2C)C1 (configuration not stated) | 1.1
69 | O=[N+]([O-])c1ccc(N2CCN(S(=O)(=O)c3ccccc3)CC2)cc1N1CCc2ccccc2C1 | 0.9
70 | Cc1ccc(N(CCC(=O)O)S(=O)(=O)c2cccc(C(F)(F)F)c2)cc1 | 1.1
71 | Cc1ccc(-c2nn(-c3cccc(F)c3)cc2CNCCc2ccncc2)o1 | 1
72 | CCC(CC)C(=O)Nc1ccc(S(=O)(=O)Nc2nccs2)cc1 | 0.9
73 | O=C(/C=C/NCc1ccc(F)cc1)c1ccccc1 | 1
74 | S=C(Nc1ccc(Br)cc1Cl)N1CCC2(CC1)OCCO2 | 0.9
75 | N/C(=N\OS(=O)(=O)c1cccc([N+](=O)[O-])c1)c1ccncc1 | 1
76 | Cc1ccc(NN=Nc2nc3c([nH]2)c(=O)n(C)c(=O)n3C)cc1 | 2 (active)
77 | COc1ccc(-c2c3c(=O)n(C)c(=O)n(C)c3cn2NC(C)=O)cc1 | 2 (active)
78 | COc1ccc(-n2nc(C(=O)Nc3cc(OC)c(OC)c(OC)c3)c3ccccc3c2=O)c(OC)c1 | 0.9

Row | Compound | activation factor
79 | COc1ccc(Cc2nnc(SC)[nH]c2=O)cc1 | 2 (active)
80 | CC(C)(C)C(=O)CSc1nc2ccccc2o1 | 0.9
81 | COc1ccc(N2CCN(C(=O)CCSCc3ccccc3F)CC2)cc1 | 0.9
82 | CCN(CC)CCN1C(=O)C(=O)/C(=C(/O)c2cnn(-c3ccccc3)c2C)C1c1cccs1 (configuration not stated) | 2 (active)
83 | COc1ccc(Cc2nnnn2CC(=O)O)cc1 | 1.1
84 | CCOc1cc(N2CCOCC2)c(OCC)cc1NC(=O)c1ccc(C)s1 | 0.7
85 | COc1ccc2c(-c3ccccc3)cc(SCC(=O)N(C)C3CCS(=O)(=O)C3)nc2c1 (configuration not stated) | 1.3
86 | COc1ccc(CNC2CCCCC2)cc1 | 1
87 | COC(=O)Cc1cc(=O)n(-c2nc3ccccc3s2)[nH]1 | 2 (active)
88 | COc1ccc(C2CC(c3cccs3)=NN2c2nc(C)c(C(C)=O)s2)cc1OC (configuration not stated) | 2 (active)
89 | COc1ccc(NC(=O)C(C)SCc2ccccc2)cc1 (configuration not stated) | 1
90 | Cc1ccnc(NC(=O)CCC(=O)N(CC(=O)NCc2ccccc2)Cc2ccco2)c1 | 0.9
91 | COc1ccccc1CC(=O)Nc1ccc(F)cc1F | 1
92 | Cc1cccc(N=C2NC(=O)/C(=C/c3cn(C)c4ccccc34)S2)c1 | 0.9
93 | CCOC(=O)C1(O)CC(C)=NN1C(=O)c1cccc(Br)c1 (configuration not stated) | 1.1
94 | COc1cc(C(=O)OCc2ccc([N+](=O)[O-])cc2)cc(OC)c1OC | 2 (active)
95 | O=C(Nc1cccnc1)c1cc2cc(Br)ccc2oc1=O | 1.1
96 | CCN(CC)S(=O)(=O)c1cc([N+](=O)[O-])ccc1N=Nc1c(O)n(C)c2ccccc12 | 1.1
97 | C=CCn1c(C)cc(C2=NNC(=NCC)SC2)c1C | 1.1
98 | Cc1nccn1CCC1CCCCN1C(=O)CCc1nnc(-c2ccsc2)o1 (configuration not stated) | 0.9
99 | CC(C)(C)c1ccc(/C=C/C(=O)Nc2ncccn2)cc1 | 0.8
100 | O=C(CN1CCN(CC(=O)Nc2ccc3c(c2)OCO3)CC1)Nc1ccc(F)cc1 | 1
101 | CCN(CC)C(=O)C(=O)Nc1cccc(Br)c1 | 0.9
102 | Cc1cc(C)cc(C(=O)NCC(=O)OCC(=O)N2CCCCC2)c1 | 1.2
